Reference: ChEMBL document CHEMBL1144472, “Pyrogallol-based molecules as potent inhibitors of the antiapoptotic Bcl-2 proteins” (J Med Chem, 2007)
Active and inactive are the calls of the source. No cut-off for these calls is given here.

Experiments:
MDA-MB-231 [1] = test: Induction of cell death in human MDA-MB-231 cells after 96 hrs by trypan blue exclusion assay; type: functional, cell-based
Outline: (§1)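 MDA-MB-231 breast cancer cells were exposed to the inhibitor for 96 hours across a dose series that included 10, 100 and 1000 nM. Viability was scored by trypan blue exclusion.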

[2] = biological target: T1, Apoptosis regulator Bcl-2 (Homo sapiens, UniProt P10415); test: Displacement of biotinylated Bim BH3 peptide from recombinant His-tagged Bcl2 by ELISA assay
[3] = biological target: T1, Apoptosis regulator Bcl-2; test: Displacement of FAM-Bid BH3 peptide from human recombinant Bcl2 by FP-based binding assay
Outline: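 Competitive fluorescence-polarization binding assay with recombinant human Bcl-2 and a fluorescently tagged Bid BH3 peptide as tracer. Ki values were derived from the competitive binding curves.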

MDA-MB-231 [4] = test: Induction of cell death in human MDA-MB-231 cells at 10 nM after 96 hrs by trypan blue exclusion assay; type: functional, cell-based; outline: as §1
[5] = biological target: T2, Induced myeloid leukemia cell differentiation protein Mcl-1 (Homo sapiens, UniProt Q07820); test: Displacement of FAM-Bid BH3 peptide from human Mcl1 by FP-based binding assay
[6] = biological target: T2, Induced myeloid leukemia cell differentiation protein Mcl-1; test: Displacement of biotinylated Bim BH3 peptide from recombinant His-tagged Mcl1 by ELISA assay

T1 sequence (P10415 whole entry): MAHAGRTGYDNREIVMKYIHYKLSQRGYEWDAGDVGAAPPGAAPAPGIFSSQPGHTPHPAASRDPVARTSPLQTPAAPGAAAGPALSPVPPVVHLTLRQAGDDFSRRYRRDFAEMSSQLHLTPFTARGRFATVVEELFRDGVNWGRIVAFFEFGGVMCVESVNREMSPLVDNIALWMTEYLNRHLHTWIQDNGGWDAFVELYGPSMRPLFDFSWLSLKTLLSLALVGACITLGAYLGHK
T2 sequence (Q07820 whole entry): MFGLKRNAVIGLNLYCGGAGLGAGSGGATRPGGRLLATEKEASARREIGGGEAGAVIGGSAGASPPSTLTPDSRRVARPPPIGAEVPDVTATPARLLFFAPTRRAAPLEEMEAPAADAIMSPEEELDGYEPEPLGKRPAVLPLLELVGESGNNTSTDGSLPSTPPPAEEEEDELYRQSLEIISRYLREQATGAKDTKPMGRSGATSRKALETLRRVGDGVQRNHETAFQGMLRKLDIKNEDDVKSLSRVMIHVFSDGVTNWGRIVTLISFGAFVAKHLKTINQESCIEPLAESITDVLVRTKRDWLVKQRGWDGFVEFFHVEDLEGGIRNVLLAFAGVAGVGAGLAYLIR

IC50 [2] | Ki [3] | Ki [5] | IC50 [6] | Compound | Activity (MDA-MB-231 [1]) | Activity (MDA-MB-231 [4])
– | – | – | – | CN(C)CC[C@H](CSc1ccccc1)Nc1ccc(S(=O)(=O)NC(=O)c2ccc(N3CCN(Cc4ccccc4-c4ccc(Cl)cc4)CC3)cc2)cc1[N+](=O)[O-] | Dose-dependent effect | –
6600 nM | 590 nM | – | – | CC(C)c1cc(C(=O)N2CCc3ccc(S(=O)(=O)NCCc4ccccc4)cc3C2)c(O)c(O)c1O | Dose-dependent effect | –
38200 nM | 3100 nM | – | – | CC(C)c1cc(C(=O)N2CCc3ccccc3C2)c(O)c(O)c1O | Dose-dependent effect | –
– | 31900 nM | – | – | CC(C)c1cc(C(=O)Nc2ccccc2)c(O)c(O)c1O | Dose-dependent effect | –
330 nM | 110 nM | 150 nM | 39 nM | CN(CCCc1ccccc1)S(=O)(=O)c1cc(C(=O)N2CCc3ccc(S(=O)(=O)NCCc4ccccc4)cc3C2)c(O)c(O)c1O | Dose-dependent effect | Active
